Assay results taken from ChEMBL document CHEMBL2086296, “Synthesis of novel quinoline-2-one based chalcones of potential anti-tumor activity” (Eur J Med Chem, 2012).

Assays:
IGROV-1 = test: Cytotoxicity against human IGROV1 cells after 24 hrs by SRB assay; type: cell-based; conditions: igrov-1, 24 h
Procedure, shortened: (§1)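 NCI 60-cell screen. Cells grown in RPMI 1640 with 5% FBS and 2 mM L-glutamine, seeded at 5,000–40,000 cells/well, preincubated 24 h at 37 °C in 5% CO2. Drug stock in DMSO, diluted in medium with gentamicin; five final concentrations, 100, 10, 1.0, 0.1 and […]. Time-zero plates were TCA-fixed. Protein read by SRB staining; GI50, TGI and LC50 taken relative to time-zero.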

NCI-H322M = test: Cytotoxicity against human NCI-H322M cells after 24 hrs by SRB assay; type: cell-based; procedure, shortened: as §1
UO-31 [1] = test: (§2) Cytotoxicity against human UO31 cells after 24 hrs by SRB assay; type: cell-based; conditions: uo-31, 24 h
Procedure, shortened: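 NCI 60-cell-line screen: cells grown in RPMI 1640 with 5% FBS and 2 mM L-glutamine, seeded at 5,000–40,000 cells/well by doubling time, and preincubated 24 h at 37 °C in 5% CO2. Time-zero plates were TCA-fixed. DMSO stocks were diluted in medium with gentamicin to five concentrations (100, 10, 1.0, 0.1, […]). Protein was read by SRB, and GI50, TGI and LC50 were derived against time-zero.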

UO-31 [2] = test: as §2; type: functional; conditions: UO-31, 24 h
Procedure, shortened: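 NCI 60-cell screen. Cells are grown in RPMI 1640 with 5% FBS and 2 mM L-glutamine and seeded at 5,000–40,000 cells/well according to doubling time. They are preincubated 24 h at 37 °C in 5% CO2, and Tz plates are TCA-fixed at drug addition. Drug stock is in DMSO, diluted in medium with gentamicin, and tested at five concentrations (100, 10, 1.0, 0.1, […]). Protein is read by SRB staining. GI50, TGI and LC50 are derived relative to time-zero and control wells.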

A498 [3] = test: (§3) Cytotoxicity against human A498 cells after 24 hrs by SRB assay; type: cell-based; conditions: a498, 24 h; procedure, shortened: as §1
K562 [4] = test: (§4) Cytotoxicity against human K562 cells after 24 hrs by SRB assay; type: functional; conditions: K562, 24 h
Procedure, shortened: (§5)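 NCI 60-line screen. Cells in RPMI 1640 with 5% FBS and 2 mM L-glutamine, seeded at 5,000–40,000 cells/well by doubling time, then incubated 24 h at 37 °C, 5% CO2 before dosing. Time-zero plates fixed with TCA at drug addition. DMSO stocks diluted in medium with gentamicin to five concentrations, […]. Protein read by SRB staining. GI50, TGI and LC50 derived relative to control and time-zero.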

A498 [5] = test: as §3; type: functional; conditions: A498, 24 h; procedure, shortened: as §5
PC-3 [6] = test: (§6) Cytotoxicity against human PC3 cells after 24 hrs by SRB assay; type: cell-based; conditions: pc-3, 24 h; procedure, shortened: as §1
K562 [7] = test: as §4; type: cell-based; conditions: k562, 24 h; procedure, shortened: as §1
PC-3 [8] = test: as §6; type: functional; conditions: PC-3, 24 h; procedure, shortened: as §5
Mus musculus [9] = test: Acute toxicity in athymic nude mouse assessed as weight loss up to 400 mg/kg, ip after 2 weeks; type: organism-based; design: dose 400 mg/kg, route intraperitoneal; conditions: in vivo, 336 h
Procedure, shortened: (§7)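 Single ip injection in athymic nude mice, one mouse per dose at 400, 200 and 100 mg/kg, dosed at 0.1 mL/10 g body weight, with feed and water ad libitum. Animals observed for 2 weeks and sacrificed on >20% body weight loss or other signs of significant toxicity. If all three were sacrificed, 50, 25 and 12.5 mg/kg were tested next.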

Mus musculus [10] = test: Acute toxicity in athymic nude mouse assessed as mortality up to 400 mg/kg, ip after 2 weeks; type: organism-based; design: dose 400 mg/kg, route intraperitoneal; conditions: in vivo, 336 h; procedure, shortened: as §7

O=C(/C=C/c1cc2ccccc2[nH]c1=O)c1ccc(Cl)cc1
LC50 (IGROV-1): 50.7 µM | LC50 (NCI-H322M): > 100 µM | LC50 (UO-31 [1]): > 100 µM | GI50 (UO-31 [2]): 5.27 µM | TGI (UO-31 [2]): > 100 µM

O=C(/C=C/c1cc2ccccc2[nH]c1=O)c1ccc(O)cc1
LC50 (A498 [3]): 47.8 µM | LC50 (IGROV-1): > 100 µM | GI50 (K562 [4]): 3.89 µM | TGI (K562 [4]): > 100 µM | GI50 (A498 [5]): 8.44 µM | TGI (A498 [5]): 21.3 µM | LC50 (PC-3 [6]): > 100 µM | LC50 (NCI-H322M): 55.5 µM | LC50 (UO-31 [1]): > 100 µM | LC50 (K562 [7]): > 100 µM | GI50 (UO-31 [2]): 4.38 µM | TGI (UO-31 [2]): 26.6 µM | GI50 (PC-3 [8]): 5.39 µM | TGI (PC-3 [8]): 55.3 µM

O=C(/C=C/c1cc2ccccc2[nH]c1=O)/C=C/c1cc2ccccc2[nH]c1=O
Activity (Mus musculus [9]): Non-toxic | Activity (Mus musculus [10]): Non-toxic
